Assays:
Assay type in all cases: functional, cell-based
RAW264.7 [1] = assay: Inhibition of LPS-induced NO production in mouse RAW264.7 cells after 24 hrs by Griess reagent based assay; conditions: RAW264.7, 24 h
Method in brief: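 RAW 264.7 cells seeded at 2 × 10^6 cells/mL, stimulated with 1 μg/mL LPS with or without compound, 37 °C for 24 h. Supernatant nitrite measured as NO indicator: Griess reagent, room temperature 10 min, absorbance 550 nm against sodium nitrite standard curve. Viability of remaining cells by colorimetric cell counting kit. IC50 as mean of triplicate experiments.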

RAW264.7 [2] = assay: Inhibition of LPS-induced IL-1beta production in mouse RAW264.7 cells after 24 hrs by ELISA; conditions: RAW264.7, 24 h
Method in brief: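 RAW 264.7 cells at 2 × 10^6 cells/mL stimulated with 1 μg/mL LPS in presence or absence of compound, 37 °C, 24 h. IL-1β in culture medium quantified by commercial ELISA kit. Remaining-cell viability checked by colorimetric cell counting kit. IC50 as mean of triplicate experiments.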

RAW264.7 [3] = assay: Inhibition of LPS-induced iNOS gene expression in mouse RAW264.7 cells at 12.5 to 50 uM after 24 hrs by RT-PCR method
Method in brief: (§1)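 Total RNA isolated with TRIZOL; single-stranded cDNA made from 2 μg total RNA, then PCR for iNOS or IL-1β transcripts. Products run on 1% agarose gels, stained with 5 μg/mL ethidium bromide. Cells LPS-stimulated, compound tested across doses.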

RAW264.7 [4] = assay: Inhibition of LPS-induced IL-1beta gene expression in mouse RAW264.7 cells at 12.5 to 50 uM after 24 hrs by RT-PCR method; method in brief: as §1

Structure (SMILES) | IC50 (RAW264.7 [1]) [µM] | IC50 (RAW264.7 [2]) [µM] | inhibition (RAW264.7 [3]) | inhibition (RAW264.7 [4])
CC1(C)C[C@@H](O)C[C@@]2(C)OC(=O)C=C12 [(+)-EPILOLIOLIDE] | > 50 | > 50 | – | –
N=C(N)NN [PIMAGEDINE] | 21.4 | – | – | –
CC(C)=CCc1cc(-c2cc(=O)c3c(O)cc(O)c(CC=C(C)C)c3o2)ccc1O | 19.7 | 8.6 | Dose-dependent effect | Dose-dependent effect
C=CCc1ccc(O)c(-c2cc(CC=C)ccc2O)c1 [MAGNOLOL] | 35.4 | 38.9 | – | –
COc1ccc2c(c1)c(CC(=O)O)c(C)n2C(=O)c1ccc(Cl)cc1 [INDOMETHACIN] | 15.8 | 18.7 | – | –
COc1cc([C@@H]2OC[C@@H]3[C@H]2CO[C@H]3c2cc(OC)c(O)c(OC)c2)cc(OC)c1O | 45.6 | > 50 | – | –
CC(C)=CCc1c(O)cc(O)c2c(=O)cc(-c3cc(O)c4c(c3)C=CC(C)(C)O4)oc12 | > 50 | > 50 | – | –
COc1ccc(Oc2cc(=O)c3cc(O)c(CC=C(C)C)c(O)c3o2)cc1 | 27.5 | 28.9 | – | –
COc1cc2ccc3cc(OC)c(OC)c(OC)c3c2cc1OC | 49.3 | > 50 | – | –
COc1cc([C@H]2OC[C@H]3[C@@H]2CO[C@H]3c2ccc(O)c(OC)c2)ccc1O [PINORESINOL] | 39.5 | > 50 | – | –
COc1c(O)cc(-c2cc(=O)c3c(O)cc(O)c(CC=C(C)C)c3o2)cc1CC=C(C)C | 16.8 | 8.8 | Dose-dependent effect | Dose-dependent effect
CC(=O)/C=C/[C@@]1(O)C(C)=CC(=O)CC1(C)C | 38.5 | > 50 | – | –

Second part, led by results:

IC50 (RAW264.7 [1]) [µM] | IC50 (RAW264.7 [2]) [µM] | Structure (SMILES) | inhibition (RAW264.7 [3]) | inhibition (RAW264.7 [4])
> 50 | > 50 | CC1(C)C=Cc2c(cc(O)c3c(=O)cc(Oc4ccc(O)cc4)oc23)O1 | – | –
> 50 | > 50 | COc1cc2c(cc1OC)-c1c(cc(OC)c(OC)c1OC)CC2 | – | –
> 50 | > 50 | COc1cn2c(=O)ccc(O)c2cn1 | – | –
> 50 | > 50 | COc1cc(C[C@@]2(O)CO[C@H](c3ccc(O)c(OC)c3)[C@H]2COC(C)=O)ccc1O | – | –
> 50 | > 50 | CC1(C)C[C@H](O)C[C@@]2(C)OC(=O)C=C12 [LOLIOLIDE] | – | –

Reference: ChEMBL document CHEMBL3351807, “2-Phenoxychromones and prenylflavonoids from Epimedium koreanum and their inhibitory effects on LPS-induced nitric oxide and interleukin-1β production” (J Nat Prod, 2014)
